From PubChem BioAssay
Calls of active or inactive are those of the source.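 Rule for the calls, unless noted: active = viability loss from added drug above about 55%, and viability with drug at most 40%, in both replicates (limit read from the data, passing the limit was not always enough); inconclusive = both conditions met in only one replicate; inactive = neither replicate meets both conditions.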

What was measured:
[1] = Her2 expression decrease, cell viability multiplex – SKBR3 breast tumor cells, AlphaScreen, ATP viability, primary screen (AID 461;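 active = Her2 level under about 52% in both replicate screens, with viability over 70% of control, limit read from the data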;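 for Her2 level: lower value means less Her2 protein in the cells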;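 for viability: percent of carrier control wells set as 100% viability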); conditions: SKBR3 Her2 protein level, 18-24 h, measured here: SKBR3 viability, ATP luminescence, at 10 µM
[2] = target: Receptor tyrosine-protein kinase erbB-2 (Homo sapiens) (UniProt P04626); assay: as above; conditions: 18-24 h, at 10 µM, stronger effect = lower value
Sequence of Receptor tyrosine-protein kinase erbB-2 (Homo sapiens) (P04626 whole entry, looked up): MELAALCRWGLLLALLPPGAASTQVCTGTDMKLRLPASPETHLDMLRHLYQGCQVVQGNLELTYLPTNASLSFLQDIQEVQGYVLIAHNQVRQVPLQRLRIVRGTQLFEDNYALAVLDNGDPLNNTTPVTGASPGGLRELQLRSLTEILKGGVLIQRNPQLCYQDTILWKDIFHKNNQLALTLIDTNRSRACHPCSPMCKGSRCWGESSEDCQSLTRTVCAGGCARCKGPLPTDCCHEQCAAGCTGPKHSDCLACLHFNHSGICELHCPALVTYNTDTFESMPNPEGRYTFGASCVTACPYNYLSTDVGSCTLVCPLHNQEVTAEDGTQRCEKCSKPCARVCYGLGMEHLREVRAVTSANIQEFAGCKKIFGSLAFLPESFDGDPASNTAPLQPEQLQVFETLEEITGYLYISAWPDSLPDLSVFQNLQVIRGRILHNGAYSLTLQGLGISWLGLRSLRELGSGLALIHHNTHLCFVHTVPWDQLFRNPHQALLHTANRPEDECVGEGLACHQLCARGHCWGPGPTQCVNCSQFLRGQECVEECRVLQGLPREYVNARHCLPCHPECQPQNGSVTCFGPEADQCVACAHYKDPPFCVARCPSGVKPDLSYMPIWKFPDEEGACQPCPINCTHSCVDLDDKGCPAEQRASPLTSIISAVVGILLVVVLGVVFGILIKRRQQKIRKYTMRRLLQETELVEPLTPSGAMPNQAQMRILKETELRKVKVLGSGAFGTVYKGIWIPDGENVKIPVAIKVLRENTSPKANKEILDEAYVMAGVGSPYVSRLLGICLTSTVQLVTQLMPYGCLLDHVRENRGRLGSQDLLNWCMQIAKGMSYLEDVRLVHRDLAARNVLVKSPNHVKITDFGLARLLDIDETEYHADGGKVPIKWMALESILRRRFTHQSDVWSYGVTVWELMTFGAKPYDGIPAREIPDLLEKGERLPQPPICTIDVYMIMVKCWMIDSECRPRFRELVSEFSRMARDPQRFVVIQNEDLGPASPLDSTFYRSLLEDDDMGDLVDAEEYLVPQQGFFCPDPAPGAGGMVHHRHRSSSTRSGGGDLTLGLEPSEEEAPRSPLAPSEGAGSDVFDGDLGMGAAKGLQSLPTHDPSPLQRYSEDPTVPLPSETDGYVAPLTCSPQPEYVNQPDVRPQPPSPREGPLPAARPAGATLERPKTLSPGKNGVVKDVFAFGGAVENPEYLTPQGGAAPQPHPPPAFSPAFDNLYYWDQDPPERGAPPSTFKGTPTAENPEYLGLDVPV

[3] = reduced viability of SK-BR-3 breast cancer cells – cell-based, 24 h, human, pilot screen (AID 572;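 active = viability at or below 10% of carrier control in both of two separate runs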;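 note: compound exposure lasted between 18 and 24 h rather than exactly 24 h; 100% = carrier-treated control wells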); conditions: SK-BR-3 viability, CellTiter-Glo luminescence, at 10 µM, stronger effect = lower value
[4] = HUVEC growth inhibition – cell-based, human, primary screen (AID 575;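 active = viability at or below 30% in both replicate assays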;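 note: 100% = median of untreated cell wells with 0.1% DMSO on each plate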); conditions: HUVEC proliferation, CellTiter-Glo luminescence, 72 h; at 10 µM; stronger effect = lower value
In short: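 System: primary human umbilical vein endothelial cells; Quantity: 1250 endothelial cells in each well; Buffer or medium: supplemented EBM, 2% fetal bovine serum; Doses: one dose, 10 µM final, 0.1% DMSO; Incubation: 72 h compound incubation; Technique: ATP-based CellTiter-Glo luminescent read; Evaluation: percent of median DMSO-control luminescence; Controls: vehicle and MePR control wells.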

[5] = H69AR cell proliferation blockers – human, duplicate replicates, primary screen (AID 580;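 active = viability at or under a set limit in both replicates, limit being median viability minus 3 SD, cut at about 48% in these data, passing the limit was not always enough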;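 note: 100% = mean luminescence of untreated wells and 0% = no signal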); conditions: H69AR lung tumor cells viability, ATP luminescence, 72 h; at 10 µM; stronger effect = lower value
[6] = MRP1 drug-resistance reversers in H69AR cells – cell-based, doxorubicin co-treatment, pilot screen (AID 601); conditions: CellTiter-Glo, 72 h, at 10 µM; for differential viability (reversal): stronger effect = higher value
[7] = yeast transport mutant growth inhibition pilot in 384-well plates, post-Golgi transport modulator project (AID 636; in the data active = inhibition above about 31%); conditions: absorbance 615 nm, about 18 h, stronger effect = higher value
[8] = growth suppression of yeast trafficking mutant, preliminary HTS, modulators of trafficking downstream of Golgi apparatus project, 1536-format plate, OD 615 nm (AID 637; in the data active = inhibition above about 30%); conditions: yeast transport mutant growth, absorbance 615 nm, 18 h; stronger effect = higher value
[9] = H69AR cells + 2 uM doxorubicin, measured here: viability with 2 uM doxorubicin, stronger effect = lower value
[10] = H69AR cells, compound alone cytotoxicity

Structure (SMILES)	viability [1]	Her2 level [2]	viability [3]	viability [4]	viability [5]	differential viability (reversal) ([6]; H69AR cells + 2 uM doxorubicin)	viability [6, 9]	viability [6, 10]	inhibition [7]	inhibition [8]
COc1ccc(C2c3sc(=O)[nH]c3SC3C4CCC(C4)C23)cc1 (stereo not given)	99.5%	94.5% (inactive)	99.5% (inactive)	80.1% (inactive)	89.7% (inactive)	1.93% (inactive)	87.7%	89.7%	6.4% (inactive)	5.97% (inactive)
COc1ccc(OC)c(N(CC(=O)N2CCN(c3cc(Cl)ccc3C)CC2)S(C)(=O)=O)c1	100%	94% (inactive)	100% (inactive)	78.2% (inactive)	75.9% (inactive)	3.83% (inactive)	72%	75.9%	-5.53% (inactive)	0.48% (inactive)
CCNc1nc(OC)nc(Oc2ccc(=O)n(-c3ccccc3)n2)n1	96%	86.5% (inactive)	96% (inactive)	106% (inactive)	96.4% (inactive)	10.6% (inactive)	85.8%	96.4%	-8.51% (inactive)	2% (inactive)
COc1cc(OC)cc(-c2nnc(Nc3nc4c(F)cccc4s3)o2)c1	95.5%	74% (inactive)	95.5% (inactive)	5.89% (active)	69.4% (inactive)	-17.9% (inactive)	87.3%	69.4%	-5.07% (inactive)	13.4% (inactive)
CCc1nnc(NC(=O)CSc2nnc(CSc3nc(C)cc(C)n3)n2CC)s1	100%	116% (inactive)	100% (inactive)	84.1% (inactive)	88.7% (inactive)	1.79% (inactive)	86.9%	88.7%	0.77% (inactive)	22.5% (inactive)
Cc1ccc(NS(=O)(=O)c2cn(C)cn2)cc1	95%	88% (inactive)	95% (inactive)	100% (inactive)	92.7% (inactive)	5.86% (inactive)	86.8%	92.7%	-2.63% (inactive)	2.36% (inactive)
N#Cc1c(/N=C/c2cccs2)sc2c1CCCCC2	98.5%	88.5% (inactive)	98.5% (inactive)	66.5% (inactive)	90.3% (inactive)	16.3% (inactive)	73.9%	90.3%	-5.33% (inactive)	5.74% (inactive)
Cc1ccc(C2Nc3ccccc3-c3nc4ccccc4n32)o1 (stereo not given)	97%	89.5% (inactive)	97% (inactive)	54.4% (inactive)	38.3% (active)	-18.1% (inactive)	56.4%	38.3%	-1.37% (inactive)	4.44% (inactive)
COc1ccccc1NC(=O)c1nnn(CC(=O)Nc2ccccc2)c1N	106%	81% (inactive)	106% (inactive)	70.5% (inactive)	90.7% (inactive)	-6.95% (inactive)	97.6%	90.7%	-5.47% (inactive)	-1.31% (inactive)
Cc1nc2ccccc2c(=O)n1/N=C/c1ccncc1	95%	99.5% (inactive)	95% (inactive)	105% (inactive)	103% (inactive)	12.4% (inactive)	91.1%	103%	-6.13% (inactive)	-1.94% (inactive)
CCCN1C2CCCC1CC(NC(=O)Nc1cccc(C(C)=O)c1)C2 (stereo not given)	105%	77% (inactive)	105% (inactive)	94.8% (inactive)	94.3% (inactive)	-2.24% (inactive)	96.5%	94.3%	-1.95% (inactive)	-0.95% (inactive)
Cc1cccc2cc(COC(=O)C(C)(C)C)c(=O)[nH]c12	95.5%	91.5% (inactive)	95.5% (inactive)	108% (inactive)	97.6% (inactive)	2.58% (inactive)	95%	97.6%	0.13% (inactive)	5.17% (inactive)
CCN(CCCNC(=O)C1CCN(S(=O)(=O)c2cccc3nonc23)CC1)Cc1ccccc1	89%	90% (inactive)	89% (inactive)	103% (inactive)	92.9% (inactive)	11.1% (inactive)	81.8%	92.9%	-5.39% (inactive)	2.5% (inactive)
C[C@@H]1C[C@H](O)c2cc(Cl)ccc2N1	104%	88.5% (inactive)	104% (inactive)	86.1% (inactive)	87.1% (inactive)	7.69% (inactive)	79.4%	87.1%	-5.84% (inactive)	-3.33% (inactive)
CCN(CC)c1ccc(NC(=O)c2[nH]c(C)c(C(C)=O)c2C)c(C)c1	92.5%	91% (inactive)	92.5% (inactive)	93.1% (inactive)	74.8% (inactive)	-1.04% (inactive)	75.9%	74.8%	-0.39% (inactive)	-8.06% (inactive)
CS(=O)(=O)N1CCCC(C(=O)NCCCN2CCC(Cc3ccccc3)CC2)C1 (stereo not given)	108%	115% (inactive)	108% (inactive)	101% (inactive)	103% (inactive)	0.23% (inactive)	103%	103%	2.6% (inactive)	-5.56% (inactive)
Cc1nnc(C)c2c(C)n(-c3ccc(Br)cc3)c(C)c12	110%	110% (inactive)	110% (inactive)	92.3% (inactive)	104% (inactive)	17.2% (inactive)	87.2%	104%	-7.07% (inactive)	1.61% (inactive)
CC(=O)NS(=O)(=O)c1ccc(NC(=O)c2ccccc2F)cc1	72%	95% (inactive)	72% (inactive)	87.3% (inactive)	99.4% (inactive)	3.83% (inactive)	95.5%	99.4%	0% (inactive)	2.33% (inactive)
CC1=CCC2C(=O)N(c3nc(C)cc(C)n3)C(=O)C2C1 (stereo not given)	110%	80% (inactive)	110% (inactive)	101% (inactive)	91.1% (inactive)	-3.95% (inactive)	95%	91.1%	-6.71% (inactive)	0.48% (inactive)
Cc1ccc(-c2cc(C(=O)NCCN3CCOCC3)no2)cc1	86.5%	120% (inactive)	86.5% (inactive)	95.3% (inactive)	99.8% (inactive)	12.7% (inactive)	87%	99.8%	3.07% (inactive)	-6.83% (inactive)
Cc1cc(C)cc(NC(=O)CCNS(=O)(=O)c2ccc3c(c2)oc(=O)n3C)c1	118%	112% (inactive)	118% (inactive)	95.8% (inactive)	94.9% (inactive)	-2.07% (inactive)	97%	94.9%	-6.16% (inactive)	1.75% (inactive)
CCN(Cc1nc2ccccc2c(=O)[nH]1)Cc1cc(=O)oc2cc(C)c(C)cc12	107%	102% (inactive)	107% (inactive)	63% (inactive)	62.9% (inactive)	21% (inactive)	42%	62.9%	-4.68% (inactive)	-1.67% (inactive)
CCCOc1cccc(C2/C(=C(/O)c3ccccc3)C(=O)C(=O)N2CCN(C)C)c1 (stereo not given)	108%	93% (inactive)	108% (inactive)	99.5% (inactive)	91.6% (inactive)	2.56% (inactive)	89.1%	91.6%	-6.62% (inactive)	1.75% (inactive)
O=C(CSc1n[nH]c(-c2cccs2)n1)N1CCN(S(=O)(=O)c2ccccc2)CC1	80.5%	78.5% (inactive)	80.5% (inactive)	97.4% (inactive)	102% (inactive)	-3.67% (inactive)	106%	102%	0.91% (inactive)	9.84% (inactive)
Cc1ccc(NC(=O)CSc2nnc(Cc3cccn3C)n2-c2ccc(F)cc2)cc1	82.5%	78.5% (inactive)	82.5% (inactive)	84% (inactive)	91.9% (inactive)	-4.92% (inactive)	96.8%	91.9%	-1.03% (inactive)	-4.83% (inactive)
O=C(Nc1ccc2c(c1)nc1n2CCSC1)c1ccccc1	97%	114% (inactive)	97% (inactive)	108% (inactive)	92.7% (inactive)	15.9% (inactive)	76.8%	92.7%	-0.26% (inactive)	-6% (inactive)
CCn1cc(C(=O)NCCCOC)c(=O)c2cc(S(=O)(=O)N(C)C3CCCCC3)ccc21	87%	114% (inactive)	87% (inactive)	101% (inactive)	90.8% (inactive)	-13% (inactive)	104%	90.8%	-0.9% (inactive)	-5.33% (inactive)
COC(=O)c1ccccc1S(=O)(=O)N(CCCN1CCOCC1)Cc1cccs1	111%	110% (inactive)	111% (inactive)	91.8% (inactive)	89.2% (inactive)	-0.97% (inactive)	90.2%	89.2%	-1.45% (inactive)	5.4% (inactive)
